Measurements: ChEMBL document CHEMBL5036319, “Discovery of Novel Benzothiazepinones as Irreversible Covalent Glycogen Synthase Kinase 3β Inhibitors for the Treatment of Acute Promyelocytic Leukemia” (J Med Chem, 2021)
Active and inactive are the calls of the source. The calls are words filed in the database; no cut-off is given here.

Tests used:
[1] = tested on: MOLT-4; assay: Cytotoxicity against human MOLT-4 cells assessed as reduction in cell viability measured after 24 hrs by CCK-8 assay; type: functional, cell-based; settings: MOLT-4, 24 h
Outline: (§1)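 Cells were grown in RPMI-1640 or high-glucose DMEM with 10% FBS at 37 °C, 5% CO2, and seeded at 3 × 10^4 cells/well. Exposure was 24 h across serial concentrations (0−1000 μM in the screen). […] Three independent experiments, mean ± SEM.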

[2] = target: Glycogen synthase kinase-3 alpha (Homo sapiens) (UniProt P49840); assay: Inhibition of recombinant human GSK-3alpha at 100 uM by mobility shift assay relative to control
[3] = tested on: Raji; assay: Cytotoxicity against human Raji cells assessed as reduction in cell viability measured after 24 hrs by CCK-8 assay; type: functional, cell-based; outline: as §1
[4] = tested on: HL-60; assay: Cytotoxicity against human HL-60 cells assessed as reduction in cell viability measured after 24 hrs by CCK-8 assay; type: functional, cell-based; settings: HL-60, 24 h; outline: as §1
[5] = target: T1, Glycogen synthase kinase-3 beta (Homo sapiens, UniProt P49841); assay: Inhibition of recombinant human GSK-3beta using GS-2 peptide as substrate incubated for 30 mins in presence of ATP by kinase-glo luminescence assay
Target sequence in this assay (P49841 whole entry): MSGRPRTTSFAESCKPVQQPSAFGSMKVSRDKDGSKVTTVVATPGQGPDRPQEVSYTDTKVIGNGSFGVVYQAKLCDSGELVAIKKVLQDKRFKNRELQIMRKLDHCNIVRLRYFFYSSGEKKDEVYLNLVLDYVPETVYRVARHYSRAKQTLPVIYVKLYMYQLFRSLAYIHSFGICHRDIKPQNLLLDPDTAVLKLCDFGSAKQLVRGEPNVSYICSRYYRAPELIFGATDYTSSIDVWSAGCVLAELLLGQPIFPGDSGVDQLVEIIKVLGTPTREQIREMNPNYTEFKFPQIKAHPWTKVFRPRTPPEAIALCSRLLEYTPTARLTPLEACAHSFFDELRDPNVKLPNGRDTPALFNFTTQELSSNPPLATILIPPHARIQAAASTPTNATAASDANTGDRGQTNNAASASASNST

[6] = tested on: NB-4; assay: Cytotoxicity against human NB-4 cells assessed as reduction in cell viability measured after 24 hrs by CCK-8 assay; type: functional, cell-based; settings: NB-4, 24 h; outline: as §1
[7] = target: Platelet-derived growth factor receptor beta (Homo sapiens) (UniProt P09619); assay: Inhibition of PDGFRbeta (unknown origin) at 100 uM incubated for 60 mins by ELISA relative to control
Outline: (§2)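 Tyrosine kinase ELISA on plates precoated with poly(Glu,Tyr) 4:1 substrate. Reaction used 10 μM ATP in buffer (50 mM HEPES pH 7.4, 50 mM MgCl2, 0.5 mM MnCl2, 0.2 mM Na3VO4, 1 mM DTT) with compound in 1% DMSO. Purified kinase started the reaction, 60 min at 37 °C. Detection by anti-phosphotyrosine PY99 then HRP anti-mouse IgG with o-phenylenediamine/H2O2. Read at 490 nm; inhibition = [1 − A490/A490 control] × 100%.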

[8] = target: Vascular endothelial growth factor receptor 1 (Homo sapiens) (UniProt P17948); assay: Inhibition of Flt-1 (unknown origin) at 100 uM incubated for 60 mins by ELISA relative to control; outline: as §2
[9] = target: Fibroblast growth factor receptor 1 (Homo sapiens) (UniProt P11362); assay: Inhibition of FGFR1 (unknown origin) at 100 uM incubated for 60 mins by ELISA relative to control; outline: as §2
[10] = target: Vascular endothelial growth factor receptor 2 (Homo sapiens) (UniProt P35968); assay: Inhibition of KDR (unknown origin) at 100 uM incubated for 60 mins by ELISA relative to control; outline: as §2
[11] = target: Proto-oncogene tyrosine-protein kinase receptor Ret (Homo sapiens) (UniProt P07949); assay: Inhibition of RET (unknown origin) at 100 uM incubated for 60 mins by ELISA relative to control; outline: as §2
[12] = target: Receptor tyrosine-protein kinase erbB-4 (Homo sapiens) (UniProt Q15303); assay: Inhibition of ERBB4 (unknown origin) at 100 uM incubated for 60 min by ELISA relative to control; outline: as §2
[13] = target: Casein kinase 2 (Homo sapiens) (UniProt P67870+P68400+P19784+Q8NEV1); assay: Inhibition of CK2 (unknown origin) at 100 uM incubated for 60 mins by Millipore Kinase Profiler service relative to control
[14] = target: Mast/stem cell growth factor receptor Kit (Homo sapiens) (UniProt P10721); assay: Inhibition of c-Kit (unknown origin) at 100 uM incubated for 60 mins by ELISA relative to control; outline: as §2
[15] = target: Platelet-derived growth factor receptor alpha (Homo sapiens) (UniProt P16234); assay: Inhibition of PDGFRalpha (unknown origin) at 100 uM incubated for 60 mins by ELISA relative to control; outline: as §2
[16] = species: Homo sapiens; assay: Inhibition of PKA (unknown origin) at 100 uM incubated for 60 mins by Millipore Kinase Profiler service relative to control
[17] = tested on: NB4-DR1; assay: Antiproliferative activity against human NB4-DR1 cells assessed as reduction in cell viability incubated for 24 hrs by CCK-8 assay; type: functional, cell-based; settings: NB4-DR1, 24 h; outline: as §1
[18] = Cytotoxicity against HUVEC assessed as cell viability at 0 to 50 uM incubated for 24 hrs by CCK-8 assay relative to control; type: cell-based; settings: human, dose 0-50 µM, read-out: Activity
Outline: (§3)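 HUVEC and LO2 normal cells were cultured in RPMI-1640 or DMEM with 10% FBS at 37 °C, 5% CO2, and seeded at 3 × 10^4 cells/well. They were exposed for 24 h to graded concentrations. CCK-8 incubation was 3 h at 37 °C, with A450 read and viability expressed versus untreated control. Three independent experiments, mean ± SEM.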

[19] = Cytotoxicity against human L02 cells assessed as cell viability at 0 to 50 uM incubated for 24 hrs by CCK-8 assay relative to control; type: cell-based; settings: dose 0-50 µM, read-out: Activity; outline: as §3
[20] = target: T1, Glycogen synthase kinase-3 beta; assay: Non-competitive inhibition of recombinant human GSK-3beta at 2 to 4 uM using varying concentration of GS-2 as substrate incubated for 10 mins in presence of ATP by double reciprocal plot analysis; settings: dose 2-4 µM
Target sequence in this assay (P49841 whole entry, looked up): as the sequence (P49841 whole entry) above

[21] = Thiol reactivity of compound with mercaptoethanol measured after 24 hrs by 1H-NMR analysis; type: physicochemical
[22] = target: T1, Glycogen synthase kinase-3 beta; assay: Irreversible inhibition of recombinant human GSK-3beta preincubated for upto 10 mins by double reciprocal plot analysis; settings: time min <=10, TDE = time-dependent effect
Outline: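 Irreversibility tested in the Kinase-Glo GSK-3β assay. Inhibitor at 6.25 and 12.5 μM was preincubated with enzyme for 0, 5 or 10 min. Each point is the mean of two separate experiments done in triplicate.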
Target sequence in this assay (P49841 whole entry, looked up): as the sequence (P49841 whole entry) above

[23] = target: T1, Glycogen synthase kinase-3 beta; assay: Non-competitive inhibition of recombinant human GSK-3beta using GS-2 peptide as substrate at 2 to 4 uM incubated for 10 mins in presence of varying levels of ATP by double reciprocal plot analysis; settings: dose 2-4 µM
Target sequence in this assay (P49841 whole entry, looked up): as the sequence (P49841 whole entry) above

[24] = target: Fibroblast growth factor receptor 1 (Homo sapiens) (UniProt P11362); assay: Inhibition of FGFR1 (unknown origin) incubated for 60 mins by ELISA; settings: dose 100.0 µM

Sequence of Platelet-derived growth factor receptor alpha (Homo sapiens) (P16234 whole entry): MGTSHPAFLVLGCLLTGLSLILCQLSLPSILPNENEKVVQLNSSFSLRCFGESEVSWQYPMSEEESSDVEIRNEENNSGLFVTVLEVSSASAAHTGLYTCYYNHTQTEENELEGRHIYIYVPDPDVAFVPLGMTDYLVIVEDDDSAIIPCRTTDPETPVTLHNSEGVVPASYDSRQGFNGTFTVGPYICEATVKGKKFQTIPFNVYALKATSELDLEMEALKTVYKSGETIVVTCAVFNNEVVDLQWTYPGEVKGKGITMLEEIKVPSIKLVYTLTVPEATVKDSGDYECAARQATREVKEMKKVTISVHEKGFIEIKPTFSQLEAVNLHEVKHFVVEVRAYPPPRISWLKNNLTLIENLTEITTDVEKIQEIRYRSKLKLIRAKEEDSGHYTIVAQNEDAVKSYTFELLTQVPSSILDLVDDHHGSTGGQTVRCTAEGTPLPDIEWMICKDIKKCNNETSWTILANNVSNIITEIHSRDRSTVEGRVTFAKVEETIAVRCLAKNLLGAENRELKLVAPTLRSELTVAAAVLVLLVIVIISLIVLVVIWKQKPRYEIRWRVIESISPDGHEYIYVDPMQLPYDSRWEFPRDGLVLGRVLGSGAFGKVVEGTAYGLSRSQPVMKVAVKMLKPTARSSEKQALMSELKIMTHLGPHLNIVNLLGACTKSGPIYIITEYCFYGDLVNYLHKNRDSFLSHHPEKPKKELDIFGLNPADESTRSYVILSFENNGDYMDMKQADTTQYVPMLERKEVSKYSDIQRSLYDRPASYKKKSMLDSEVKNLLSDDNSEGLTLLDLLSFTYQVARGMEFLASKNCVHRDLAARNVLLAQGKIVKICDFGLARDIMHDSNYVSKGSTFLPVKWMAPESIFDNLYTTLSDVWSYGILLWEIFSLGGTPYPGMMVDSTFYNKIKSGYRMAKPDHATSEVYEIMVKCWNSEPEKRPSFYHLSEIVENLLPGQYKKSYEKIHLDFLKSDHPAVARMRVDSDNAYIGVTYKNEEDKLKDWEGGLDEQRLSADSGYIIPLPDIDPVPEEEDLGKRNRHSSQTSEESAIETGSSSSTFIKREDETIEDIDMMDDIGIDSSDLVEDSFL
Sequence of Vascular endothelial growth factor receptor 1 (Homo sapiens) (P17948 whole entry): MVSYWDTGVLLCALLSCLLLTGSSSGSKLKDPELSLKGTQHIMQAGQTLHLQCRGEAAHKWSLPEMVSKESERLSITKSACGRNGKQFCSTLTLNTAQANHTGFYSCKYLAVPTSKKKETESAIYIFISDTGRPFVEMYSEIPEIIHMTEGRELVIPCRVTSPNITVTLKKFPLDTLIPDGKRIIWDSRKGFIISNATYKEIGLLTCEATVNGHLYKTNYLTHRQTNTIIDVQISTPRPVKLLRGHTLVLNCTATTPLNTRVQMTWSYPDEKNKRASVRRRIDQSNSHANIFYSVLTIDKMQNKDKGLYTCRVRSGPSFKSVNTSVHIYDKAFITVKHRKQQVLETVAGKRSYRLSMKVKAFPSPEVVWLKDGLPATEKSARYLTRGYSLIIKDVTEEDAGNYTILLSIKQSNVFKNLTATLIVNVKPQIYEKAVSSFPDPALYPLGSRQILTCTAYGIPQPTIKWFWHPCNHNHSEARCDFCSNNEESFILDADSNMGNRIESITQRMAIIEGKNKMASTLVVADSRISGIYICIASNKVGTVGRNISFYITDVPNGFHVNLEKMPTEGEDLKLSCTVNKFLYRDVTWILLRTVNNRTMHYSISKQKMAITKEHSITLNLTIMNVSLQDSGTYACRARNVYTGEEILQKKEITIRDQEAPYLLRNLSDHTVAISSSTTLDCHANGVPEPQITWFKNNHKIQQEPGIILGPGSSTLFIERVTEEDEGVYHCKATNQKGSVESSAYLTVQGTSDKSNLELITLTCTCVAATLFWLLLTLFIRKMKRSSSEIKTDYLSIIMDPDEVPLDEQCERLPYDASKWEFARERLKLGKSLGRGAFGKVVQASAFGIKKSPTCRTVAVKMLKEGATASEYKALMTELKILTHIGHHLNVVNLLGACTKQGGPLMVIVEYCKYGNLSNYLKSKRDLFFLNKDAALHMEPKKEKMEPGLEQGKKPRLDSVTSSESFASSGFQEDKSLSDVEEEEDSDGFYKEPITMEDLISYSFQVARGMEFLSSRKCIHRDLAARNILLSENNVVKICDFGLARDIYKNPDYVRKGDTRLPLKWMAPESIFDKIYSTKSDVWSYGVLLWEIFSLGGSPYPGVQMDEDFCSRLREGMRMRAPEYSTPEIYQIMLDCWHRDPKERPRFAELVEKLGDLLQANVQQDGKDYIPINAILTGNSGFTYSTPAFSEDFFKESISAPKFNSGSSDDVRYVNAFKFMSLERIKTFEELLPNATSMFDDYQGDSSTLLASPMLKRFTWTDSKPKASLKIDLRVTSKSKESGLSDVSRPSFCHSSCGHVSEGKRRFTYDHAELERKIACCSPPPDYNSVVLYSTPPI
Sequence of Proto-oncogene tyrosine-protein kinase receptor Ret (Homo sapiens) (P07949 whole entry): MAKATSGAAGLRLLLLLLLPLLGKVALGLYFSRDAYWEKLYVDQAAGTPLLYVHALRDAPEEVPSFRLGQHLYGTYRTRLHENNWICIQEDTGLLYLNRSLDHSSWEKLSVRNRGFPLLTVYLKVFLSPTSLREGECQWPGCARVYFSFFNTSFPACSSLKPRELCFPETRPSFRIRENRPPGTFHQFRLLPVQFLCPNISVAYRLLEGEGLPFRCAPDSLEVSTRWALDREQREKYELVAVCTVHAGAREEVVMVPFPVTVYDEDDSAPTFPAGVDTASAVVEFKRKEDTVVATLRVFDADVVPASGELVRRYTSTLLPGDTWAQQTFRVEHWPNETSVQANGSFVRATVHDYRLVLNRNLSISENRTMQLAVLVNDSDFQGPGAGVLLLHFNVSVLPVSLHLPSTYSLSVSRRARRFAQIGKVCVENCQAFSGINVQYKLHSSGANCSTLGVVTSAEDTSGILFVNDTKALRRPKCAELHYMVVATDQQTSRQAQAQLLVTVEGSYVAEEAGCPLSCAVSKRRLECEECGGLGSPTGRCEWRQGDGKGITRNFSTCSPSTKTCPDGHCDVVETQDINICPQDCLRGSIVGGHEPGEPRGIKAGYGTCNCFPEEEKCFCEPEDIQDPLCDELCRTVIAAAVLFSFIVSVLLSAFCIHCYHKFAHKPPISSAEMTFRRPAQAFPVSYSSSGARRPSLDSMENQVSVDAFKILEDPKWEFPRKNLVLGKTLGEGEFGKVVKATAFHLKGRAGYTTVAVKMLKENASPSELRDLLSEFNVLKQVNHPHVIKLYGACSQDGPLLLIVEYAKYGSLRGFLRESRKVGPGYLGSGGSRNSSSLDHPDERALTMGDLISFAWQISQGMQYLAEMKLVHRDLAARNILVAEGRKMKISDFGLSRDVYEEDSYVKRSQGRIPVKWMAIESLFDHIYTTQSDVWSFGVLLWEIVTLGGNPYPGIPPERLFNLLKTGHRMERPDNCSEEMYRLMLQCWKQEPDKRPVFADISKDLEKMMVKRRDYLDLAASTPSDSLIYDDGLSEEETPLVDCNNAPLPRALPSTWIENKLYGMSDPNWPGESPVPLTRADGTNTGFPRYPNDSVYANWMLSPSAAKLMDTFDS
Sequence of Glycogen synthase kinase-3 alpha (Homo sapiens) (P49840 2-483 limits assumed): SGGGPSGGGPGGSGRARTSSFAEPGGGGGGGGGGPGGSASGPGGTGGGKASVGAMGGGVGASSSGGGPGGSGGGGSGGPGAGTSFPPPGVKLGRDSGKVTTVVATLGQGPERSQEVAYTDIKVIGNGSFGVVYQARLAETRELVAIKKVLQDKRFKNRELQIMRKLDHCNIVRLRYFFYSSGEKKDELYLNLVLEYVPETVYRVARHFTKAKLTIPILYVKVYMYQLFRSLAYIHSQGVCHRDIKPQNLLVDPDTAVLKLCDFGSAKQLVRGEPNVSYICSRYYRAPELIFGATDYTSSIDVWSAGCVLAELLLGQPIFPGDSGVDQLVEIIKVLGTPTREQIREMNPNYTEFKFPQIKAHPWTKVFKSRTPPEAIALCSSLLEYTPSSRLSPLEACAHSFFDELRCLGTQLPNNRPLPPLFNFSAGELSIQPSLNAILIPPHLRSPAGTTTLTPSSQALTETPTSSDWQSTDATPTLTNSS

Compound	inhibition [2] [%]	IC50 [5] [µM]	IC50 [1] [µM]	IC50 [3] [µM]	IC50 [4] [µM]	IC50 [6] [µM]	also measured
C=CC(=O)N1C(=O)CC(c2ccc(Br)cc2)Sc2ccccc21 (stereo not drawn)	33.4	6.4	106	51.3	126	59.4	–
C=CC(=O)N1C(=O)CC(c2ccccc2Cl)Sc2ccccc21 (stereo not drawn)	61.8	2.5	80.3	50.4	91.4	33.8	–
C=CC(=O)N1C(=O)CCSc2ccccc21	–	17	565	581	44.8	22.4	–
C=CC(=O)Nc1ccc(C2CC(=O)Nc3ccccc3S2)cc1 (stereo not drawn)	–	> 100	–	–	–	–	–
C=CC(=O)N1C(=O)CC(c2ccc(OC)cc2)Sc2ccccc21 (stereo not drawn)	–	6.2	83.2	43.2	92.1	32.9	–
Cc1ccc(C(=O)Nc2ccc(CN3CCN(C)CC3)c(C(F)(F)F)c2)cc1C#Cc1cnc2cccnn12	–	–	–	–	–	–	IC50 [24]: 0.0007 µM
C=CC(=O)NCCN1C(=O)CC(c2ccccc2)Sc2ccccc21 (stereo not drawn)	–	> 100	–	–	–	–	–
[Cl-].[Li+] [CHLOROLITHIUM]	–	–	–	–	–	5320	IC50 [17]: 42500 µM
C=CC(=O)N1C(=O)CC(C)Sc2ccccc21 (stereo not drawn)	–	20	730	837	199	227	–

Now from value to compound, other results behind:

inhibition [2] [%]	IC50 [5] [µM]	Compound	IC50 [1] [µM]	IC50 [3] [µM]	IC50 [4] [µM]	IC50 [6] [µM]	also measured
–	4.9	C=CC(=O)N1C(=O)CC(c2cccs2)Sc2ccccc21 (stereo not drawn)	557	659	695	765	inhibition [7]: 7.8%; inhibition [8]: 0%; inhibition [9]: 18.8%; inhibition [10]: 3.1%; inhibition [11]: 0%; inhibition [12]: 0%; inhibition [13]: 0%; inhibition [14]: 26.3%; inhibition [15]: 0%; inhibition [16]: 22%
–	> 100	CCC(=O)N1C(=O)CC(c2cccs2)Sc2ccccc21 (stereo not drawn)	–	–	–	–	–
46.7	6.7	C=CC(=O)N1C(=O)CC(c2ccc(Cl)cc2)Sc2ccccc21 (stereo not drawn)	82.4	18.4	95.7	22.6	IC50 [17]: 48.3 µM; viability at 24 h, up to 50 µM [18]: > 80%; inhibition [7]: 0%; inhibition [8]: 7.4%; inhibition [9]: 88.3%; inhibition [10]: 0%; inhibition [11]: 73.9%; viability at 24 h, up to 50 µM [19]: > 80%; inhibition [12]: 0%; inhibition [13]: 8%; inhibition [14]: 14%; inhibition [15]: 11.1%; inhibition [16]: 7%
–	15	C=CC(=O)N1C(=O)CC(c2ccc(N3CCOCC3)cc2)Sc2ccccc21 (stereo not drawn)	65	56.2	98	42.4	–
20	15	C=CC(=O)N1C(=O)CC(c2ccc(C(F)(F)F)cc2)Sc2ccccc21 (stereo not drawn)	76.3	47.6	106	38.6	–
–	6.6	C=CC(=O)N1C(=O)CC(c2ccccc2)Sc2ccccc21 (stereo not drawn)	85.9	74	97.4	35.5	inhibition [20]: Active; inhibition [7]: 2.7%; inhibition [8]: 1.7%; inhibition [9]: 0%; inhibition [10]: 0%; inhibition [11]: 0%; Drug metabolism [21]: Metabolite_Detected; inhibition [12]: 0%; inhibition [22]: Tde; inhibition [14]: 26.9%; inhibition [23]: Active; inhibition [15]: 6.5%
–	6	C=CC(=O)N1C(=O)CC(c2ccc(C(=O)OC)cc2)Sc2ccccc21 (stereo not drawn)	79.6	89.6	102	24.4	IC50 [17]: 93.1 µM; viability at 24 h, up to 50 µM [18]: > 80%; viability at 24 h, up to 50 µM [19]: > 80%
32	2.8	C=CC(=O)N1C(=O)CC(c2ccccc2C(F)(F)F)Sc2ccccc21 (stereo not drawn)	84.4	50.3	96.4	35.2	–
13.4	5.8	C=CC(=O)N1C(=O)CC(c2ccc(-c3ccccc3)cc2)Sc2ccccc21 (stereo not drawn)	97.5	56.3	118	57.7	–
92.9	6.2	C=CC(=O)N1C(=O)CC(c2ccc(C#N)cc2)Sc2ccccc21 (stereo not drawn)	88.7	84.5	115	62.4	–
50.7	7.5	C=CC(=O)N1C(=O)CC(c2ccc([N+](=O)[O-])cc2)Sc2ccccc21 (stereo not drawn)	91.5	34.8	107	37.6	–
30	4.8	C=CC(=O)N1C(=O)CC(c2ccc(C)cc2)Sc2ccccc21 (stereo not drawn)	87.6	75.5	94.4	37.3	–
–	4	C=CC(=O)N1C(=O)CC(c2cccc(Cl)c2)Sc2ccccc21 (stereo not drawn)	77.5	47.1	93.1	31.7	–
